Assay [1] concerns the target Histone deacetylase 2 (Homo sapiens) (UniProt Q92769). The assay can be described thus: Inhibition of His-tagged recombinant full length human HDAC2 expressed in baculovirus infected insect cells at 0.1 to 100 uM using Fluor-de-Lys-SIRT1 as substrate after 15 mins by fluorescence assay.
In assay [2] the test system is T47D. Briefly: Growth inhibition of human T47D cells after 48 hrs by SRB assay. The class given is functional. (The SRB assay estimates cell density from bound dye.)
Assay [3] addresses T1, NAD-dependent protein deacetylase sirtuin-2 (Homo sapiens) (UniProt Q8IXJ6).
T1 sequence (whole entry): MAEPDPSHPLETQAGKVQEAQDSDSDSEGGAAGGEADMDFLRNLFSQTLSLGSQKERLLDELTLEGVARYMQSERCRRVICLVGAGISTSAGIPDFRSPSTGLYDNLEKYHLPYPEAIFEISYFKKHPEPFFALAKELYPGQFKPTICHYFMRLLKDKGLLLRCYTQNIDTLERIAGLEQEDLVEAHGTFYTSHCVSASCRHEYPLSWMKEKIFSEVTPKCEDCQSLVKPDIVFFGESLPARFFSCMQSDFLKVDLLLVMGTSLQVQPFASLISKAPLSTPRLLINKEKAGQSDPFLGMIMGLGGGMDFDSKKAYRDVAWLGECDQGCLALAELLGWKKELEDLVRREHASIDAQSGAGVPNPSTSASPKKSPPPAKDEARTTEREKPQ
The assay can be described thus: Inhibition of SIRT2 in human Hs683 cells assessed as increase of alpha-tubulin acetylation at 10 uM after 8 hrs by Western blotting method relative to control. It is filed as cell-based. (In western blotting, separated proteins are transferred to a membrane and probed.)

In assay [4] the target is T1, NAD-dependent protein deacetylase sirtuin-2 (Homo sapiens). The assay can be described thus: Inhibition of SIRT2 in human Hs683 cells assessed as increase of alpha-tubulin acetylation at 1 uM after 8 hrs by Western blotting method relative to control. It is filed as cell-based.
The subject of assay [5] is Hs 683. The assay can be described thus: Cell cycle arrest in human Hs683 cells assessed as accumulation at G2/M phase at 2 uM after 24 to 48 hrs by propidium iodide staining-based flow cytometry. The class given is functional. As to conditions: 5.8 uM, in the assay text read “at 5.8 uM” for “at 2 uM”. The gist of the method:
(§1)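 Cells were exposed to compound at the IC50 for each line from the 72 h MTT assay, or to a reference HDAC inhibitor at 2 μM. Cell cycle distribution was analyzed after 24 and 48 h. Results are mean ± SD of three independent experiments, with p values against control cells.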
In general terms: A flow cytometer gives signals particle by particle.

Assay [6] has as its system Hs 683. The assay can be described thus: Inhibition of 3D tumor-like growth of human Hs683 cells assessed as decrease in ATP level at 5 to 10 uM treated for 24 hrs measured after 96 hrs by CellTiter-Glo assay. It is filed as functional, cell-based. The gist of the method:
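Spheroids were grown from a starting suspension of 1 × 10^3 cells in 25 μL. Cells were pretreated 24 h with compound, then left untreated for 96 h. Spheroids were harvested and mixed with CellTiter-Glo 3D reagent, shaken 5 min and stabilized 25 min, then luminescence was read. Mean ± SD of three independent experiments.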

Assay [7] concerns T98G. Briefly: Antiproliferative activity against human T98G cells after 72 hrs by MTT assay. It is filed as functional, cell-based. The method, boiled down: (§2)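 MTT assay: cells in RPMI 1640 with 10% heat-inactivated FCS at 37 °C and 5% CO2 were seeded 24 h before treatment. They were exposed 72 h to compound at 0.01–100 μM, with DMSO as solvent.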
In assay [8] the test system is U-373MG ATCC. The assay can be described thus: Cell cycle arrest in human U373 cells assessed as accumulation at sub-G1 phase at IC50 for MTT assay after 24 to 48 hrs by propidium iodide staining-based flow cytometry. The class given is functional. The gist of the method: as §1
Assay [9] concerns NCI-H226. The assay can be described thus: Growth inhibition of human NCI-H226 cells after 48 hrs by SRB assay. The class given is functional. As to conditions: NCI-H226, 48 h.
Assay [10] has as its system SF-295. Briefly: Growth inhibition of human SF295 cells after 48 hrs by SRB assay. The class given is functional. Conditions: SF-295, 48 h.
For assay [11], the system named is HT-29. The assay can be described thus: Growth inhibition of human HT-29 cells after 48 hrs by SRB assay. It is filed as functional. As to conditions: HT-29, 48 h.
Assay [12] relates to COLO 205. The assay can be described thus: Growth inhibition of human COLO205 cells after 48 hrs by SRB assay. As to conditions: COLO 205, 48 h. It is filed as functional.
Assay [13] concerns the target T1, NAD-dependent protein deacetylase sirtuin-2 (Homo sapiens). Briefly: Inhibition of SIRT2 in human Hs683 cells assessed as increase of alpha-tubulin acetylation at 5 uM after 8 hrs by Western blotting method relative to control. The class given is cell-based.
Assay [14] can be described thus: Potency index, ratio of AGK2 IC50 to test compound IC50 for human U373 cells. The class given is functional, U-373MG ATCC.
In assay [15] the test system is SK-MEL-28. The assay can be described thus: Growth inhibition of human SK-MEL-28 cells after 48 hrs by SRB assay. It is filed as functional. As to conditions: SK-MEL-28, 48 h.
Assay [16] has as its system HCT-116. Briefly: Antiproliferative activity against p53 knock out human HCT116 cells after 72 hrs by MTT assay. The class given is functional, cell-based. The gist of the method:
as §2

The subject of assay [17] is CAKI-1. Briefly: Growth inhibition of human Caki1 cells after 48 hrs by SRB assay. Conditions: CAKI-1, 48 h. The class given is functional.
Assay [18] relates to U-373MG ATCC. The assay can be described thus: Antiproliferative activity against human U373 cells transfected with SIRT1/2 siRNA at IC50 for MTT assay after 72 hrs by time-lapse videomicroscopy. It is filed as functional, cell-based.
Assay [19] deals with Hs 683. The assay can be described thus: Antiproliferative activity against human Hs683 cells after 72 hrs by MTT assay. It is filed as functional, cell-based. As to conditions: Hs 683, 72 h. The gist of the method:
as §2

A short description of assay [20]: Selectivity index, ratio of IC50 for mouse astrocytes to IC50 for human T98G cells.
For assay [21], the system named is BT-549. The assay can be described thus: Growth inhibition of human BT549 cells after 48 hrs by SRB assay. As to conditions: BT-549, 48 h. It is filed as functional.
The subject of assay [22] is MOLT-4. Briefly: Growth inhibition of human MOLT4 cells after 48 hrs by SRB assay. It is filed as functional. As to conditions: MOLT-4, 48 h.

By GI50 is commonly meant the concentration at which growth is held to half of that of the control. Low values mean greater sensitivity of the cells, high ones lower sensitivity of the cells. A word on the IC50: it is the concentration needed to halve the response being measured. A higher IC50 goes with weaker potency in that assay.

The source made the active and inactive calls. The rule behind the calls is not given here.

Chain of Histone deacetylase 2 (Homo sapiens) (Q92769 whole entry): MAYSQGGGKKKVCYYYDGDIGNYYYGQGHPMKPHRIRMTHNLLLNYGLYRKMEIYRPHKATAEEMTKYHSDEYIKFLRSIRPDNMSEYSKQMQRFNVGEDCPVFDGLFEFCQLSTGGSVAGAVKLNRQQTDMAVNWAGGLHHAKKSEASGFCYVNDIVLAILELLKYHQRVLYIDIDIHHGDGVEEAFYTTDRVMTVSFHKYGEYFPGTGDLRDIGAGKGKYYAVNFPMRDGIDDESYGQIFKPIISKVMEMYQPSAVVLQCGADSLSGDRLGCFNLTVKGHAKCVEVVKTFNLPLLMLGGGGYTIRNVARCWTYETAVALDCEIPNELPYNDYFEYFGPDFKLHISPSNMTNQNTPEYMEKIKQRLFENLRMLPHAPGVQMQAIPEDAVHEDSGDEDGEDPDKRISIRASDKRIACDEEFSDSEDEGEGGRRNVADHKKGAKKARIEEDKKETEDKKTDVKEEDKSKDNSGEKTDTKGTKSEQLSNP

Turning to `CC(C)(C)OC(=O)Nc1ccc2c(c1)C(NC(=O)Nc1cccc(C#N)c1)CC(C)(C)O2` (configuration not stated), in assay [1], the inhibition result was “inactive”. In addition, the GI50 in assay [2] was 2.69 µM; in assay [9], 2 µM; in assay [10], 2.29 µM; in assay [11], 6.92 µM; in [12], 3.55 µM; in [15], 6.46 µM. In addition, the GI50 in [17] was 2.45 µM; in assay [21] it was 3.8 µM; in [22], 2.09 µM. The fold change (FC) in assay [3] is 1.6; in assay [4] it was 1.3; in [13], 1.5. Also, the result in assay [5], in assay [16] and in assay [18] was Active. Besides, the inhibition result in [6] is “Active”. Further, the IC50 in assay [7] is 14 µM; in [19], 4 to 5.8 µM. The result in [8] was inactive. In addition, the figures for the “Ratio IC50” value in [14] and in [20] were 6 - 14 and over 10, respectively.

These data come from ChEMBL document CHEMBL4052637, “Discovery and Characterization of R/S-N-3-Cyanophenyl-N'-(6-tert-butoxycarbonylamino-3,4-dihydro-2,2-dimethyl-2H-1-benzopyran-4-yl)urea, a New Histone Deacetylase Class III Inhibitor Exerting Antiproliferative Activity against Cancer Cell Lines” (J Med Chem, 2017).
